# From PubChem BioAssay
# PLC-beta3 inh: inhibitors of human phospholipase C beta3 | Q01970 | Purified PLC-beta3, fluorogenic substrate, fluorescence | inhibition, % at 12.2 µM | actives 0.18% (n = 370,000) | AID 720704
# PLC-gamma1 inh: PLC-gamma1 (human) inhibition, primary screen; inhibition, % at 12.2 µM; actives 0.84% (n = 370,000); AID 720700; purified PLC-gamma1, fluorogenic substrate, fluorescence; P19174; in the data active means inhibition above about 9.5%
# procasp7 counter: activates human procaspase-7, counter-screen for procaspase-3 activators; P55210; recombinant procaspase-7, Ac-DEVD-pNA absorbance 405 nm; D23A/D198A/D206A triple mutant, cannot self-cleave; scale: DMSO 0, 5 µM enzyme 100; activation, % at 8.5 µM; actives 0.093% (n = 330,000); AID 463210;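 active means percent activation above the screen-wide mean plus 3 SD, cut at about 25% in these data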
#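 Test system: Procaspase-7 triple mutant (PC-7 D3A). Also added: Ac-DEVD-pNA substrate, 400 µM as added. Schedule: 1 h enzyme–compound preincubation and 2 h substrate reaction, both 25 °C. Signal: p-Nitroaniline absorbance at 405 nm, read at 0 and 120 min. Control set: low DMSO alone, high DMSO plus 5 µM PC-7.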
# proCasp3 act: procaspase-3 (human) activation; actives 0.11% (n = 330,000); activation, % at 8.5 µM; P42574; AID 463141; recombinant procaspase-3 D3A, Ac-DEVD-pNA absorbance 405 nm;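 active means activation above the mean of all tested compounds plus 3 SD, cut at about 21% in these data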
#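 Evaluation: percent activation relative to control range; Material: Procaspase-3 D3A mutant, all three cleavage aspartates alanine; Compound: single dose, 8.5 µM nominal compound, 0.8% DMSO; Replication: one well per compound; Signal: absorbance at 405 nm, 0 and 120 min; Schedule: 1 h preincubation plus 2 h reaction at 25 °C.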
# sPLA2-III inh: Blocks human group III sPLA2 activity. actives 0.56% (n = 370,000). Q9NZ20. inhibition, % at 12.2 µM. QFRET BODIPY PC-A2 liposome hydrolysis, fluorescence. AID 743126;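 active means inhibition above mean plus 3 SD of compounds lying within the high and low control bounds, cut at about 19% in these data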
# Target sequence (Q9NZ20 whole entry, looked up): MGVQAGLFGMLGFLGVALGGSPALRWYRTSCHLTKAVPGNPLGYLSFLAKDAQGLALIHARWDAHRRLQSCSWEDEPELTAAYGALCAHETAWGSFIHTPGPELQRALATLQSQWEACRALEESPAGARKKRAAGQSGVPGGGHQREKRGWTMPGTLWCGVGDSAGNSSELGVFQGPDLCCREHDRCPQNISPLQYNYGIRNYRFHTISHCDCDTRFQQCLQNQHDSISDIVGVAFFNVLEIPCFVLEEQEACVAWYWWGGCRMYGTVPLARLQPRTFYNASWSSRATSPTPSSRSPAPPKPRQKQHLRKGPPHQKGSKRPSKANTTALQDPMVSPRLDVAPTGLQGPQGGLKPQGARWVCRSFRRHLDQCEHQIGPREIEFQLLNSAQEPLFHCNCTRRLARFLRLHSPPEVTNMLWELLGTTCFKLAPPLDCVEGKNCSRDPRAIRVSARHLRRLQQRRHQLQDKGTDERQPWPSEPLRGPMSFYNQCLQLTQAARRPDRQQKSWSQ
# Arr AP2 block: inhibitors of human beta-arrestin and AP2 interaction. FITC-arrestin peptide / GST-AP2 beads, flow cytometry; AP2 beta2 appendage carries R879A mutation. inhibition, % at 10 µM. actives 0.31% (n = 340,000);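 active means inhibition above a set limit, near 3 SD of compounds lacking own fluorescence, cut at about 54% in these data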
#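 Assay system: GST-AP2 R879A bound to glutathione beads, E. coli-expressed; Medium: PBS with 0.05% Tween 20 and 0.1% BSA; Also added: fluorescein-tagged arrestin peptide at 50 nM final; Timing: 12 min plus 1 h, RT; Measured by: flow cytometry, FL1 (488/535 nm); Evaluation: percent drop in bead-associated FITC signal.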
# PLCgamma1 ctr: PLC-gamma1 inhibition, counter-screen for PLC-beta3 hits; purified PLC-gamma1, fluorogenic substrate, fluorescence; AID 743258; inhibition, % at 12.3 µM; actives 3.1% (n = 3,300); shares compounds with PLC-gamma1 inh; in the data active means inhibition above about 9.5%
# PLCbeta3 conf: confirmation of human PLC-beta3 inhibitors | purified PLC-beta3, fluorogenic substrate fluorescence | shares compounds with PLC-gamma1 inh | inhibition, % at 12.3 µM | actives 1% (n = 3,300)
# A number is an active result; n = inactive; x = not tested or not shown. Compounds with a hit are over-represented: about 1.9% of the library has one in this group of screens. Unless noted, no stated cut-off is given here; in the data, active means inhibition above about 11%; inactive means the rest.
SMILES,PLC-beta3 inh,PLC-gamma1 inh,procasp7 counter,proCasp3 act,sPLA2-III inh,Arr AP2 block,PLCgamma1 ctr,PLCbeta3 conf
COc1ccc(S(=O)(=O)N2CCc3ccccc3C2)cc1OC,n,13,n,n,n,n,n,n
COc1ccccc1NC(=O)N1CCC(c2nc3cc(C)c(C)cc3[nH]2)CC1,n,n,n,n,n,n,x,x
C[C@@H]1OCN(C)[C@H]2C[C@H]3c4[nH]c5cccc(-c6ccc7c(c6)OCO7)c5c4CCN3C[C@@H]12,n,n,x,x,n,x,x,x
CCS(=O)(=O)c1nc(S(=O)(=O)c2ccc(C)cc2)c(N2CCC(C)CC2)s1,n,n,n,n,n,n,x,x
COC(=O)[C@H](Cc1ccccc1)NC(=O)[C@H]1O[C@@H](n2cnc3c(=O)[nH]c(N)nc32)[C@H](O)[C@@H]1O,n,n,x,x,n,x,x,x
COc1ccc2c(c1)C[C@@H](CON1C(C)(C)CCCC1(C)C)N2S(=O)(=O)c1ccc(C)cc1,n,n,x,x,n,x,x,x
CCCCOCCCNC(=O)C[C@H]1C[C@@]2(C(=O)OC)C(=C[C@H](C(C)C)O[C@@H]2C2CC2)N(CCC2=CCCCC2)C1=O,n,n,x,x,n,x,x,x
Cc1cc(C)cc(OC[C@@H](O)CN2CCC(C(O)(c3ccccc3)c3ccccc3)CC2)c1,n,n,x,x,n,x,x,x
CCOc1ccc(NC(=O)CCNC(=O)Cn2cnc3ccccc3c2=O)cc1,n,9.6,n,n,n,n,n,n
CC(=O)OCC(=O)NCC1CCN(C(=O)C(=O)c2cc3ccccc3o2)CC1,n,n,x,x,n,x,x,x
Cc1nn(CC(=O)N2CCCC2)c(=O)c2nn(-c3ccccc3)c(C)c12,12,n,n,n,n,n,n,n
CCOC(=O)N(NC(=O)C(O)(c1ccccc1)c1ccccc1)c1ccccc1,n,14,n,n,n,n,n,n
Cc1cccc(-c2nn(-c3ccccc3)cc2C(=O)Nc2cccc(S(=O)(=O)NC3=NCCC3)c2)c1,n,11,n,n,n,n,n,n
O=[N+]([O-])c1ccc(NCc2ccncc2)cc1,n,13,n,n,n,n,n,n
CCOC(=O)C1CCN(C(=O)c2ccc(Br)o2)CC1,n,10.2,n,n,n,n,n,n
Cc1ccccc1NC(=S)N1CCC(C(=O)c2ccc(F)cc2)CC1,n,9.9,n,n,n,n,n,n
O=S1(=O)c2ccc(N3CCN(Cc4ccccc4F)CC3)cc2Oc2ccccc2CN1Cc1cn(Cc2cccc(F)c2)nn1,n,n,x,x,n,x,x,x
Nc1ncncc1-c1ccc(Cl)cc1,n,n,n,n,n,n,x,x
Cc1ccc(C(=O)OCc2c(C)noc2C)cc1NC(=O)c1ccco1,n,11,n,n,n,n,n,n
Cc1cc(Nc2ccc(F)c(Cl)c2)n2nc(C)nc2n1,n,n,n,n,n,n,x,x
C=CCN=C1NC(c2cccc(Cl)c2)C(C(=O)OC)=C(C)N1Cc1cccc(C(F)(F)F)c1 (stereo not given),12,n,x,x,n,x,n,n
C[C@@H]1CCN(C2CC2)S(=O)(=O)c2c(cccc2N2CCC[C@H]2C)O1,n,n,x,x,n,x,x,x
COc1ccc(S(=O)(=O)CCC(=O)NCCc2cccc(C)c2)cc1,n,9.7,n,n,n,n,n,n
COc1cc(C(=O)OCCNC(=O)c2ccccc2)cc(OC)c1OC,n,n,n,n,n,n,x,x
CC(=O)Nc1ccc(N2C(=O)CSC2c2c(F)cccc2Cl)cc1 (stereo not given),14,n,n,n,n,n,n,n
Cc1cc(C)c(S(=O)(=O)N2CCCCC2)c(C)c1N(C)S(=O)(=O)c1ccccc1,n,11,n,n,n,n,n,n
Cc1ccsc1/C=N/NC(=O)C1CC(=O)N(c2ccccc2)C1 (stereo not given),11,n,n,n,n,n,n,n
